Source: PubChem BioAssay (several laboratories)
MEKK2mut PB1 HTS = MEK5 binding signal on mutant MEKK2 PB1, primary screen, biochemical, multiplex bead flow cytometry, Alexa488-MEK5; percent response, % at 10 µM; Alexa488-MEK5 binding to MEKK2 mutant; hit rate 0.35% among 290,000; AID 1530, 2009; in the data active means percent response above about 24%, passing the limit was not always enough
MEKK3 PB1 HTS = modulators of MEKK3-MEK5 PB1 binding, primary screen, biochemical, wildtype MEKK3, multiplex bead flow cytometry, Alexa488-MEK5 | bead-based flow cytometry, Alexa488-MEK5 binding to MEKK3; actives lie on both sides; 0 = blocked by unlabeled MEK5, 100 = vehicle | binding response (% of control), % at 10 µM | hit rate 1.4% among 290,000;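 active means binding response more than 3 SD above or below the average of its plate-row segment, actives on both sides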;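 further: Alexa488 bead fluorescence after subtracting the streptavidin-only scavenger bead signal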
Target sequence (Q99759 whole entry, looked up): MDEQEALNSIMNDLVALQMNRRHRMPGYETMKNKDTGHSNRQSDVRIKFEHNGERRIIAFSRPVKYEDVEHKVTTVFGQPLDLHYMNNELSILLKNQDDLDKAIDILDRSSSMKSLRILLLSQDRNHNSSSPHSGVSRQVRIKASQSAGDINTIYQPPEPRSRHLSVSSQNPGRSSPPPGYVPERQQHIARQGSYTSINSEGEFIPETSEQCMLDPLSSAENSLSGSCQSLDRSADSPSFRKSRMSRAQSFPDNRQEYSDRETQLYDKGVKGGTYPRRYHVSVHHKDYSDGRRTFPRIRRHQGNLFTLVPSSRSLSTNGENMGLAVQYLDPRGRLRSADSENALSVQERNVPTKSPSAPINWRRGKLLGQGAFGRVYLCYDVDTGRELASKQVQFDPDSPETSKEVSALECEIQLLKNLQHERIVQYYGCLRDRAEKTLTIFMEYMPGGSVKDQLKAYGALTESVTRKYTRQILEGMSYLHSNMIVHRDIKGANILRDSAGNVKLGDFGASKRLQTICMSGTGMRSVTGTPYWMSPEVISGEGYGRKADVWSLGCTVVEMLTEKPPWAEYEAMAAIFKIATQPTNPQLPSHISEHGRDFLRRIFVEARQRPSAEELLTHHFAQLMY
Hep lipid drop = inhibitors of hepatocyte lipid droplet formation, primary screen, imaging, high-throughput imaging, BODIPY stain | AML12 mouse hepatocytes, oleate lipid droplets | inhibition, % at 6.5 µM | hit rate 0.4% among 240,000;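 active means lipid droplet intensity inhibited by at least 50%, with more than 500 cells counted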
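System: AML12 hepatocytes (mouse). Probe or stimulus: oleic acid at 100 µM to induce lipid droplet formation. Times: overnight treatment with compound plus oleate. Detection: Image-based BODIPY and DAPI two-channel analysis. Evaluation: percent inhibition of filter-corrected integrated lipid droplet intensity per well.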
MEKK2 WT-MEK5 = modulators of MEK5 binding to wildtype MEKK2, primary screen, biochemical, multiplex bead flow cytometry, Alexa488-MEK5 | hit rate 1.1% among 290,000 | Mitogen-activated protein kinase kinase kinase 2 (Homo sapiens), Q9Y2U5 | Alexa488-MEK5 binding to MEKK2 WT; actives lie on both sides | binding response (% of control), % at 10 µM; in the data active means binding response below about 67% or above about 130%
MEKK2wt confirm = modulators of MEK5 binding to wildtype MEKK2, confirmation, biochemical, single concentration, multiplex bead flow cytometry. shares compounds with MEKK3 PB1 HTS. Alexa488-MEK5 binding to MEKK2 WT; actives lie on both sides. binding response (% of control), % at 10 µM. hit rate 2.4% among 5,900; in the data active means binding response below about 16% or above about 210%; inactive means in between
MEKK2mut-MEK5 = mutant MEKK2 PB1-MEK5 binding signal retest – biochemical, single concentration, multiplex bead flow cytometry, confirmation | shares compounds with MEKK3 PB1 HTS | Alexa488-MEK5 binding to MEKK2 mutant | percent response, % at 10 µM | hit rate 2% among 5,900; in the data active means percent response mostly above about 71%, no sharp cut-off; inactive means mostly below about 38%;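 further: higher means compound restores mutant binding toward wildtype level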
MEKK3 confirm = MEKK3 wild-type PB1 binding to MEK5, inhibitors, confirmation, biochemical, bead multiplex flow cytometry, single concentration, wildtype; shares compounds with MEKK3 PB1 HTS; Alexa488-MEK5 binding to MEKK3; stronger effect = lower value; binding response (% of control), % at 10 µM; hit rate 1.8% among 5,900;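 active means binding response below 72% of control, or above a set upper limit, though filed actives all read lower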;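 further: 100% = DMSO only wells and 0% = binding blocked by excess unlabeled MEK5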
Starred values were filed as active, the others as inactive; nt = not tested or not shown; [ ] = another dose, or the depositor's remark. An excerpt weighted towards active compounds, which were near 2.6% of everything screened.

SMILES | MEKK2mut PB1 HTS | MEKK3 PB1 HTS | Hep lipid drop | MEKK2 WT-MEK5 | MEKK2wt confirm | MEKK2mut-MEK5 | MEKK3 confirm
CCCOc1ccc(C(CC(=O)O)NC(=O)c2ccc3c(c2)OCO3)cc1 (stereo not drawn) | -42 | 2.0*[inhibitor] | nt | 1.0*[inhibitor] | 100 | -1 | 96
Cc1ccc2oc(=O)c3cc(C(=O)NCCCN4CCN(C)CC4)sc3c2c1 | 7 | 108 | -16 | 113 | nt | nt | nt
O=C(NNC(=O)C1CC(=O)N(Cc2ccccc2)C1)c1ccc(Br)cc1 (stereo not drawn) | 4 | 98 | -2 | 98 | nt | nt | nt
CCOC(=O)c1c(C)[nH]c(O)c1C=Nc1ccc(C(F)(F)F)cc1 | 6 | 132* | nt | 119 | 98 | -1 | 100
O=C(c1cccs1)c1ccc(-c2cccs2)s1 | -9 | 87 | nt | 61*[inhibitor] | 91 | 1 | 100
Cc1nnc(SCC(=O)Nc2cc(S(C)(=O)=O)ccc2Cl)n1Cc1ccccc1 | -1 | 96 | nt | 94 | nt | nt | nt
CNC(=O)C(=O)Nc1c(C)cc(C)cc1C | 1 | 134* | 14 | 111 | -1.0*[inhibitor] | -29 | 0.0*
CCC(=O)Nc1ccccc1C(=O)OCC(=O)c1cccc2ccccc12 | -11 | 68*[inhibitor] | nt | 79 | 99 | -9 | 100
CC[n+]1c(/C=C/N(C)c2ccccc2)oc2ccc(F)cc21 | -2 | 100 | -12 | 98 | nt | nt | nt
CCC(C)(C)NC(=O)c1cc([N+](=O)[O-])ccc1N1CCOCC1 | 1 | 157* | -16 | 113 | 100 | -7 | 100
O=C(CN1CCOCC1)Nc1cccc(C(=O)Nc2cccc(C(F)(F)F)c2)c1 | 4 | 106 | 19 | 115 | nt | nt | nt
CCn1c(N2CCN(S(=O)(=O)c3ccccc3C(F)(F)F)CC2)nc2ccccc21 | -14 | 2.0*[inhibitor] | nt | 2.0*[inhibitor] | 103 | 2 | 101
Cc1ccc(NC(=S)N/N=C2\CCCCC2C)cc1 (stereo not drawn) | 0 | 103 | 2 | 100 | nt | nt | nt
CCOc1ccccc1CN1CCN(C2CCN(c3ccccc3F)CC2)CC1CCO (stereo not drawn) | -8 | 75*[inhibitor] | -32 | 80 | 102 | -4 | 104
CN1CCN(C(=O)/C(=C/c2cccs2)NC(=O)c2cccs2)CC1 | 0 | 72*[inhibitor] | 30 | 101 | 107 | 3 | 103
O=C(NC1CCCC1)C1CCN(S(=O)(=O)c2cccc3cccnc23)CC1 | 5 | 109 | nt | 113 | nt | nt | nt
COc1ccc(C(=O)NN2CC(O)=C(c3nc4ccccc4n3C)C2=N)cc1OC | 11 | 102 | 23 | 94 | nt | nt | nt
CC(=O)c1c(C)[nH]c(C(=O)CSc2nnc(-c3ccco3)o2)c1C | 7 | 152* | -5 | 127 | 97 | -6 | 100
c1ccc(-c2cc(-c3ccccc3)on2)cc1 | 27 | 130* | 12 | 129 | 109 | 15 | 107
Cc1cnc(C(=O)Nc2ccccc2F)cn1 | -19 | 2.0*[inhibitor] | 2 | 1.0*[inhibitor] | 105 | 3 | 102
CCOC(=O)C1C(=O)OC(C)(C)C1C(C)C(=O)c1ccc(C)cc1C (stereo not drawn) | -26 | 1.0*[inhibitor] | 5 | -2.0*[inhibitor] | 96 | 15 | 102
Cn1c(=O)c2c(ncn2CC(=O)OCC(=O)Nc2cc(Cl)ccc2Cl)n(C)c1=O | -1 | 139* | 3 | 100 | 107 | 5 | 101
COc1ccc(C2=C/C(=C/c3cccnc3)C(=O)O2)cc1OC | -2 | 97 | 1 | 96 | nt | nt | nt
O=C(NC(c1ccccc1)c1ccccc1)c1ccc(Br)o1 | 3 | 105 | -2 | 108 | nt | nt | nt
CCNS(=O)(=O)c1ccc(CCC(=O)N2CCc3ccccc3C2)cc1 | 3 | 98 | -4 | 97 | nt | nt | nt
SMILES | MEKK2mut PB1 HTS | MEKK3 PB1 HTS | Hep lipid drop | MEKK2 WT-MEK5 | MEKK2wt confirm | MEKK2mut-MEK5 | MEKK3 confirm
CC(C)(C)c1cc(C(=O)NC2CC2)n(Cc2ccc(F)cc2)n1 | 24 | 131* | -4 | 116 | 100 | 1 | 104
O=C(COc1ccccc1-c1ccccc1)NNC(=O)NC1CCCCC1 | 1 | 100 | -24 | 100 | nt | nt | nt
N#Cc1ccc(-c2csc(NC(=O)c3cc(-c4cccs4)nc4ccccc34)n2)cc1 | -31 | 63*[inhibitor] | -18 | 38*[inhibitor] | 103 | 10 | 107
Cc1ccc(-c2nc(N3CCN(C)CC3)c3ccccc3n2)cc1 | 9 | 106 | 7 | 125 | nt | nt | nt
COc1cccc(C(C(=O)NC(C)(C)C)N(Cc2ccc(F)cc2)C(=O)CCC(=O)Nc2cc(C)on2)c1OC (stereo not drawn) | 1 | 96 | -12 | 98 | nt | nt | nt
CCOC(=O)c1ccc(NC(=O)CCc2nc(-c3ccccc3)no2)cc1 | 7 | 130* | nt | 120 | 106 | 2 | 104
Cc1ccsc1C(=O)Nc1ccc(C(=O)O)cc1 | 1 | 94 | 4 | 99 | nt | nt | nt
Cc1ccc(Sc2cc(NCCCO)c([N+](=O)[O-])c3nonc23)cc1 | 3 | 108 | 18 | 112 | nt | nt | nt
Cc1cc(OCCCCn2ccnc2)cc(C)c1Cl | 20 | 106 | -9 | 127 | nt | nt | nt
COc1ccc2nc(N(CCN(C)C)C(=O)/C=C/c3cccs3)sc2c1 | 11 | 107 | 2 | 137 | nt | nt | nt
COc1ccc2cc(C(C)C(=O)N3CCC(C)CC3)ccc2c1 (stereo not drawn) | 8 | 102 | -40 | 102 | nt | nt | nt
O=C(CN1CC(c2ccccc2)CC1=O)N/N=C/c1cc(Br)ccc1O (stereo not drawn) | 0 | 141* | -3 | 106 | 97 | -10 | 100
CCOC(=O)c1cc(-c2ccccc2)sc1NC(=O)CCN1C(=O)c2ccccc2C1=O | 1 | 97 | 6 | 32*[inhibitor] | 99 | -6 | 98
CN(C(=O)CSc1nnc(-c2ccc(Cl)cc2)n1CC1CCCO1)C1CCS(=O)(=O)C1 (stereo not drawn) | -12 | 68 | 1 | 80 | nt | nt | nt
N#C/C(=C/c1cn(CC(=O)O)c2ccccc12)C(=O)Nc1ccccc1 | 5 | 100 | 0 | 41*[inhibitor] | 96 | 0 | 100
